From ChEMBL document CHEMBL4765248, “Design, synthesis, biological evaluation and molecular docking study of novel thieno[3,2-d]pyrimidine derivatives as potent FAK inhibitors” (Eur J Med Chem, 2020)

Tests used:
[1] = target: RAC-alpha serine/threonine-protein kinase (Homo sapiens) (UniProt P31749); experiment: Inhibition of His-tagged human full length AKT1 expressed in baculovirus expression system at 1 uM by Selectscreen kinase assay
Method in brief: (§1)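 Single-point screen at 1 μM final against a panel of 25 kinases using a commercial profiling service; mean of three independent experiments each run in triplicate.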

[2] = target: ALK tyrosine kinase receptor (Homo sapiens) (UniProt Q9UM73); experiment: Inhibition of GST-tagged human ALK expressed in baculovirus expression system at 1 uM by Selectscreen kinase assay; method in brief: as §1
ALK tyrosine kinase receptor (Homo sapiens), sequence (Q9UM73 19-1620 limits assumed): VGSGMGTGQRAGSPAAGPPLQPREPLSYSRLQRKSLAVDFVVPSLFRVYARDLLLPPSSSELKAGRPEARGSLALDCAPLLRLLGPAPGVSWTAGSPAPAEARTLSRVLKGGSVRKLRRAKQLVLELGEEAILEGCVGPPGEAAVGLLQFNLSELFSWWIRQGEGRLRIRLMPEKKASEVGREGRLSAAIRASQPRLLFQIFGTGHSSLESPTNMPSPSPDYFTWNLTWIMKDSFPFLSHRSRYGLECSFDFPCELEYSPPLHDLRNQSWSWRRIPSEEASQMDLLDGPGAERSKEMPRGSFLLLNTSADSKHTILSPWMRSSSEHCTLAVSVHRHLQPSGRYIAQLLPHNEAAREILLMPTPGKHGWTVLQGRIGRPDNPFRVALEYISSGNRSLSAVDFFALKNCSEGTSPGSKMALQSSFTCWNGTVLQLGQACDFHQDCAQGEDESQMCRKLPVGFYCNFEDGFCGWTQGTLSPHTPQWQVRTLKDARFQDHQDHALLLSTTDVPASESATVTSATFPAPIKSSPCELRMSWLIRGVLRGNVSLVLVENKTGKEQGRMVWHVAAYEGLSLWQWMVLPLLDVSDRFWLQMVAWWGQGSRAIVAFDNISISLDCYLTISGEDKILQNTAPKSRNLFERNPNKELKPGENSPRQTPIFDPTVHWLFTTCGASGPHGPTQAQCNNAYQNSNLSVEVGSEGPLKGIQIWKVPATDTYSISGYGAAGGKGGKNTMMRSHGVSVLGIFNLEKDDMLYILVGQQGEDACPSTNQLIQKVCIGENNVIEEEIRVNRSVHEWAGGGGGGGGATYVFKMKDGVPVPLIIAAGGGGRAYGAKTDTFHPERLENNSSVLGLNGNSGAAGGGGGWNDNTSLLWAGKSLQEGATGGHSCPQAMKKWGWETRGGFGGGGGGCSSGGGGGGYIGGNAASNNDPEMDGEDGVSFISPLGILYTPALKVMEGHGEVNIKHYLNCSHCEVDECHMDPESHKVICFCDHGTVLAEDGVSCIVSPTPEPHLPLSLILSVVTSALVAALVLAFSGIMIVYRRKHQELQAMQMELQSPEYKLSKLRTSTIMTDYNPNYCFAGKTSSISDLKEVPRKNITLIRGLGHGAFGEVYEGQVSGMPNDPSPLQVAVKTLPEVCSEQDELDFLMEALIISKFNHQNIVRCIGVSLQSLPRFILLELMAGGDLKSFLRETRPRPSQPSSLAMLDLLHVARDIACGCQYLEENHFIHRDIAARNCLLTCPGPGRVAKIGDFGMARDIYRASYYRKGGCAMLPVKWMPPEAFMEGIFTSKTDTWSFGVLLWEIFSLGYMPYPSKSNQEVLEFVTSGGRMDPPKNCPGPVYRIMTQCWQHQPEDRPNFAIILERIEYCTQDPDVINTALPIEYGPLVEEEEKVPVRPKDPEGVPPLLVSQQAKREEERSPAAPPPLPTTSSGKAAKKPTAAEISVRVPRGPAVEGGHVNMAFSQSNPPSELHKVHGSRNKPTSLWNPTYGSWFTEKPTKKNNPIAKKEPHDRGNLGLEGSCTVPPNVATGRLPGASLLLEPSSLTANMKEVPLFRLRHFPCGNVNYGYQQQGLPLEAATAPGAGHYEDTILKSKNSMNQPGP

[3] = target: Tyrosine-protein kinase BTK (Homo sapiens) (UniProt Q06187); experiment: Inhibition of His-tagged full length, recombinant human BTK expressed in baculovirus expression system at 1 uM by Selectscreen kinase assay; method in brief: as §1
Tyrosine-protein kinase BTK (Homo sapiens), sequence (Q06187 whole entry): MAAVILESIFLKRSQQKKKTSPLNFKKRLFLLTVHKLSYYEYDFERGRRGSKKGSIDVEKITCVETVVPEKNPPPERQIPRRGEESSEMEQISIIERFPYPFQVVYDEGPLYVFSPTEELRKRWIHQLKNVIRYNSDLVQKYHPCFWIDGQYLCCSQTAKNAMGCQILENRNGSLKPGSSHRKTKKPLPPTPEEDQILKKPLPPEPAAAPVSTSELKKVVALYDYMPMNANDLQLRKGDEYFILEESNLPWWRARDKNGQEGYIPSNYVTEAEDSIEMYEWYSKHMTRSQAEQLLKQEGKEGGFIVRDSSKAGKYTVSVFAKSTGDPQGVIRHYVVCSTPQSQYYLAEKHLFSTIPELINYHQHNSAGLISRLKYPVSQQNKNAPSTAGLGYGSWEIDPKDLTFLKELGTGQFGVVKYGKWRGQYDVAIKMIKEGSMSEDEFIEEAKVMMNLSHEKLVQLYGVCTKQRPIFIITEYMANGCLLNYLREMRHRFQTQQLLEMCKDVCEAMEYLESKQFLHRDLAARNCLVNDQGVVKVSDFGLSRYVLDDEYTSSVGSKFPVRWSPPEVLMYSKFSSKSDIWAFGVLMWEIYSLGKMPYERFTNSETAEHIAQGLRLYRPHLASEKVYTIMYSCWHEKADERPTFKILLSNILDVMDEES

[4] = target: Calcium/calmodulin-dependent protein kinase kinase 2 (Homo sapiens) (UniProt Q96RR4); experiment: Inhibition of GST-tagged full length human CAMKK2 expressed in baculovirus expression system at 1 uM by Selectscreen kinase assay
Calcium/calmodulin-dependent protein kinase kinase 2 (Homo sapiens), sequence (Q96RR4 2-588 limits assumed): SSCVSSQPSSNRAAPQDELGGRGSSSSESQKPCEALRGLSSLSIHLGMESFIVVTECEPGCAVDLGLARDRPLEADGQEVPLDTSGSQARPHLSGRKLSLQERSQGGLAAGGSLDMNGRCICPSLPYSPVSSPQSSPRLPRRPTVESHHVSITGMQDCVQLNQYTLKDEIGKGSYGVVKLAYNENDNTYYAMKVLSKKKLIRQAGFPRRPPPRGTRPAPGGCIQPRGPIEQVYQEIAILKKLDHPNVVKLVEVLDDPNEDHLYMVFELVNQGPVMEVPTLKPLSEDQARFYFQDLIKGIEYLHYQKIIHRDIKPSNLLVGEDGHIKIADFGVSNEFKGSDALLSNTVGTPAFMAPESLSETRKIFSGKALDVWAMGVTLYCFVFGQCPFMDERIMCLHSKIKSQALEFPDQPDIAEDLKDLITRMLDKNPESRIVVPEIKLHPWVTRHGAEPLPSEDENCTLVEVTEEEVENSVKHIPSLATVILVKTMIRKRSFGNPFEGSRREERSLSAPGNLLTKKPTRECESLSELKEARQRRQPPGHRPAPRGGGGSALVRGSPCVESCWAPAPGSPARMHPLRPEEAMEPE
Method in brief: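 Commercial SelectScreen profiling panel of 25 kinases, test compound at 1 μM. Values are the mean of three independent experiments, each run in triplicate.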

[5] = target: Serine/threonine-protein kinase mTOR (Homo sapiens) (UniProt P42345); experiment: Inhibition of GST-tagged partial length human mTOR catalytic domain (1360-2549 residues) expressed in baculovirus expression system at 1 uM by Selectscreen kinase assay; method in brief: as §1
[6] = target: Serine/threonine-protein kinase PAK 1 (Homo sapiens) (UniProt Q13153); experiment: Inhibition of GST-tagged full length human PAK1 expressed in baculovirus expression system at 1 uM by Selectscreen kinase assay; method in brief: as §1
Serine/threonine-protein kinase PAK 1 (Homo sapiens), sequence (Q13153 whole entry, the tested form may be a part): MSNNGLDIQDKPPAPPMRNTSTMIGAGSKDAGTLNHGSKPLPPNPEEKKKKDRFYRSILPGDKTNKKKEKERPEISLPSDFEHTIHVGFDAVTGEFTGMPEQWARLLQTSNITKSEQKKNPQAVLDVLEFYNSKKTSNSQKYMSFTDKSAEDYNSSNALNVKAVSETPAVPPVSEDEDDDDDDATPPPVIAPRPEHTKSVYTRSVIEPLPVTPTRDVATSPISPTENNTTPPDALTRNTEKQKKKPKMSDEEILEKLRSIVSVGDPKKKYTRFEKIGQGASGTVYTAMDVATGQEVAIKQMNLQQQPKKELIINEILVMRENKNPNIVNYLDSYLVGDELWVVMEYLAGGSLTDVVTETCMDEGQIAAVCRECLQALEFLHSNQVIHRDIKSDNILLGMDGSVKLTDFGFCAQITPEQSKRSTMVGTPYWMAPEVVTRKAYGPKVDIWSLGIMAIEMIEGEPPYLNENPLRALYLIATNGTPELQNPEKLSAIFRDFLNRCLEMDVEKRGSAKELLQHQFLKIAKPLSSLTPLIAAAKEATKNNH

[7] = target: Proto-oncogene tyrosine-protein kinase receptor Ret (Homo sapiens) (UniProt P07949); experiment: Inhibition of GST-tagged human RET cytoplasmic domain expressed in baculovirus expression system at 1 uM by Selectscreen kinase assay; method in brief: as §1
[8] = target: Tyrosine-protein kinase ZAP-70 (Homo sapiens) (UniProt P43403); experiment: Inhibition of His-tagged full-length recombinant human ZAP-70 expressed in baculovirus expression system at 1 uM by Selectscreen kinase assay; method in brief: as §1
Tyrosine-protein kinase ZAP-70 (Homo sapiens), sequence (P43403 whole entry): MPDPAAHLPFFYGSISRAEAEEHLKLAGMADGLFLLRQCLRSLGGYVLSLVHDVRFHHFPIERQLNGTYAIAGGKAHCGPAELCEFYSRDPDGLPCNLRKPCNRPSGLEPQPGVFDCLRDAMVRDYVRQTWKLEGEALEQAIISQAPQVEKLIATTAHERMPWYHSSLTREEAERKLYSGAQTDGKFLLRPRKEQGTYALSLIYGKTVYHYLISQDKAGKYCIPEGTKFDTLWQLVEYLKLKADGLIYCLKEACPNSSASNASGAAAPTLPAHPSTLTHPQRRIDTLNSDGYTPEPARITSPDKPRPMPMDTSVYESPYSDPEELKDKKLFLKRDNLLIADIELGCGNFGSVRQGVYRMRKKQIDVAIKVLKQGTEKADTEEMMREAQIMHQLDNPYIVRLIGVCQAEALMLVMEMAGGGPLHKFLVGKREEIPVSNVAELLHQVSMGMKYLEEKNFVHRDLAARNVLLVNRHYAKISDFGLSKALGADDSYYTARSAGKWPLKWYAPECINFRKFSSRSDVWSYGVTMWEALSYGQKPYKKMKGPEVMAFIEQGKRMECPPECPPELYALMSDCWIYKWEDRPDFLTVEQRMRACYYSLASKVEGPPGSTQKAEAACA

[9] = tested on: MDA-MB-231; experiment: Induction of apoptosis in human MDA-MB-231 cells assessed as late apoptotic cells at 0.1 uM incubated for 48 hrs by Annexin V-FITC/PI staining based flow cytometric analysis (reference value: 1.49%); format: functional
[10] = tested on: MDA-MB-231; experiment: Induction of apoptosis in human MDA-MB-231 cells assessed as late apoptotic cells at 0.2 uM incubated for 48 hrs by Annexin V-FITC/PI staining based flow cytometric analysis (reference value: 1.49%); format: functional
[11] = tested on: MDA-MB-231; experiment: Induction of apoptosis in human MDA-MB-231 cells assessed as necrotic cells at 0.2 uM incubated for 48 hrs by Annexin V-FITC/PI staining based flow cytometric analysis (reference value: 1.08%); format: functional
[12] = tested on: MDA-MB-231; experiment: Induction of apoptosis in human MDA-MB-231 cells assessed as viable cells at 0.4 uM incubated for 48 hrs by Annexin V-FITC/PI staining based flow cytometric analysis (reference value: 95.84%); format: functional; details: read-out: Activity
[13] = tested on: MDA-MB-231; experiment: Induction of apoptosis in human MDA-MB-231 cells assessed as early apoptotic cells at 0.4 uM incubated for 48 hrs by Annexin V-FITC/PI staining based flow cytometric analysis (reference value: 1.58%); format: functional
[14] = tested on: MDA-MB-231; experiment: Induction of cell cycle arrest in human MDA-MB-231 cells assessed as accumulation of cells at G2/M phase at 0.1 uM measured after 48 hrs by PI staining based flow cytometry method (reference value: 17.40%); format: functional
[15] = tested on: MDA-MB-231; experiment: Induction of cell cycle arrest in human MDA-MB-231 cells assessed as accumulation of cells at S phase at 0.2 uM measured after 48 hrs by PI staining based flow cytometry method (reference value: 39.17%); format: functional
[16] = tested on: MDA-MB-231; experiment: Induction of cell cycle arrest in human MDA-MB-231 cells assessed as accumulation of cells at G0/G1 phase at 0.4 uM measured after 48 hrs by PI staining based flow cytometry method (reference value: 43.43%); format: functional
[17] = tested on: MDA-MB-231; experiment: Inhibition of cell migration in human MDA-MB-231 cells measured after 48 hrs by wound healing assay; format: functional, cell-based; details: dose 0.15-0.6 µM
Method in brief: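 MDA-MB-231 cells (2×10^6/well) were grown to confluence and the monolayer was scratched with a pipette tip. Cells were washed with PBS, kept in serum-free medium and treated with DMSO or compound at 0.15, 0.3 or 0.6 μM for 48 h. Wound closure was photographed by inverted microscope at 24 and 48 h.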

[18] = Metabolic stability in rat liver microsomes assessed as parent compound remaining at 1 uM measured after 60 mins in presence of NADPH by LC-MS/MS analysis; format: ADME, Microsome; details: read-out: Stabilty
Method in brief: (§2)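 Rat liver microsomes (0.5 mg/mL) were incubated at 37 °C with 1 μM compound in 100 mM potassium phosphate, pH 7.4, with 10 mM MgCl2. Reaction was started with prewarmed NADPH cofactor and sampled at 0, 5, 10, 20, 30 and 60 min. Protein was precipitated with cold acetonitrile and supernatants analysed by LC-MS/MS to give half-life, 1 h remaining and intrinsic clearance.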

[19] = Intrinsic clearance in rat liver microsomes at 1 uM measured after 60 mins in presence of NADPH by LC-MS/MS analysis; format: ADME, Microsome; details: read-out: CLH; method in brief: as §2
[20] = Half life in rat liver microsomes at 1 uM measured up to 60 mins in presence of NADPH by LC-MS/MS analysis; format: ADME, Microsome
Method in brief: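 Rat liver microsomes (0.5 mg/mL) were incubated with 1 μM test compound at 37 °C in potassium phosphate buffer (pH 7.4, 100 mM, 10 mM MgCl2). The reaction was started with prewarmed NADPH cofactor (1 mmol). It was sampled at 0, 5, 10, 20, 30 and 60 min and quenched with cold acetonitrile. Protein was removed by centrifugation and the supernatant analysed by LC-MS/MS.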

[21] = tested on: A549; experiment: Antiproliferative activity against human A549 cells assessed as cell viability at 0.1 uM measured after 48 hrs by MTT assay (reference value: 100%); format: functional; details: read-out: Activity
[22] = tested on: A549; experiment: Antiproliferative activity against human A549 cells assessed as cell viability at 0.5 uM measured after 72 hrs by MTT assay (reference value: 100%); format: functional; details: read-out: Activity
[23] = tested on: A549; experiment: Antiproliferative activity against human A549 cells assessed as cell viability at 2.5 uM measured after 72 hrs by MTT assay (reference value: 100%); format: functional; details: read-out: Activity
[24] = tested on: MDA-MB-231; experiment: Antiproliferative activity against human MDA-MB-231 cells assessed as cell viability at 0.1 uM measured after 72 hrs by MTT assay (reference value: 100%); format: functional; details: read-out: Activity
[25] = tested on: MDA-MB-231; experiment: Antiproliferative activity against human MDA-MB-231 cells assessed as cell viability at 0.5 uM measured after 72 hrs by MTT assay (reference value: 100%); format: functional; details: read-out: Activity
[26] = tested on: MDA-MB-231; experiment: Antiproliferative activity against human MDA-MB-231 cells assessed as cell viability at 2.5 uM measured after 72 hrs by MTT assay (reference value: 100%); format: functional; details: read-out: Activity
[27] = tested on: A549; experiment: Antiproliferative activity against human A549 cells assessed as reduction in cell viability measured after 24 to 72 hrs by MTT assay; format: functional, cell-based; details: dose 0.1-2.5 µM, time 24-72 hrs

RAC-alpha serine/threonine-protein kinase (Homo sapiens), sequence (P31749 whole entry): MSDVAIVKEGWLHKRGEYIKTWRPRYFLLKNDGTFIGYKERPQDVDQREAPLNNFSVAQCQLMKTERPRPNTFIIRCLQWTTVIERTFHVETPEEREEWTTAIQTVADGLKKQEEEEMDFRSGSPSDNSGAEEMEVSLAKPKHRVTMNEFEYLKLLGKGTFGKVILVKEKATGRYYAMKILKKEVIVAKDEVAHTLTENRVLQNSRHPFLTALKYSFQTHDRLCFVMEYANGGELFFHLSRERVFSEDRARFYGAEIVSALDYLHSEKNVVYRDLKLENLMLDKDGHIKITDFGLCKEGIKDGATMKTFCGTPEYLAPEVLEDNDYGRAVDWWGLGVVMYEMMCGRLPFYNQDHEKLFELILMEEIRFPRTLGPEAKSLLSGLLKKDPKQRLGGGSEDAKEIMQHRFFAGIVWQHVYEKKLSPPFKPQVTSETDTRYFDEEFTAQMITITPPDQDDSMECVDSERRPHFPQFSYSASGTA

COc1ccccc1-c1csc2cnc(Nc3ccc(C(=O)NC4CCNCC4)c(F)c3)nc12
inhibition [1]: 15% | inhibition [2]: 95% | inhibition [3]: 88% | inhibition [4]: 77% | inhibition [5]: 2% | inhibition [6]: 67% | inhibition [7]: 97% | inhibition [8]: 6% | Activity [9]: 4.36% | Activity [10]: 13.55% | Activity [11]: 1.72% | viability at 0.4 µM [12]: 53.8% | Activity [13]: 15.61% | Activity [14]: 12.79% | Activity [15]: 39.11% | Activity [16]: 56.27% | inhibition [17]: Dose-dependent effect | remaining at 1 h, 1 µM [18]: 72.4% | microsomal CLint at 1 µM [19]: 10.4 µL/min/mg | half-life at 1 µM [20]: 2.23 h | viability at 0.1 µM [21]: 78.7% | viability at 0.5 µM [22]: 32.2% | viability at 2.5 µM [23]: 18.8% | viability at 0.1 µM [24]: 69.7% | viability at 0.5 µM [25]: 31% | viability at 2.5 µM [26]: 9.1% | Activity [27]: Dose-dependent effect
